Reference: ChEMBL document CHEMBL1125740, “Heterocyclic quinones. 17. A new in vivo active antineoplastic drug: 6,7-bis(1-aziridinyl)-4-[[3-(N,N-dimethylamino)propyl]amino]-5,8- quinazolinedione” (J Med Chem, 1991)
Values joined by “and” are separate entries in the source; they are usually repeats but may differ in a detail not shown here. Identical values can stand only once.

How the values were obtained:
[1] = system: P388; experiment: Compound was evaluated in vivo for antitumor activity after intraperitoneal administration against P388/L-PAM(14) for median day of death at an optimal dose of 0.25 mg/kg/injection at 1,4,7,11 day schedule.; type: functional, Mus musculus
[2] = Compound was evaluated in vivo for antitumor activity against Lewis Lung cercinoma after injecting the compound intravenously for optimal dose; type: functional, Mus musculus
In short: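 Lewis lung carcinoma: 10^6 cells implanted im into C57Bl/6-derived hosts. Drug given iv on days 5, 9 and 13, 10 mice per group. Median tumor burden and weight nadir recorded. Survivors were killed on day 19, and their lungs were fixed in Fekete solution so that macroscopic metastases could be counted.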

[3] = system: L1210; experiment: Compound was evaluated in vivo for antitumor activity after intraperitoneal administration against L1210(935) for tumor free survivors at an optimal dose of 0.2 mg/kg/injection at 1-4 day schedule.; type: functional, Mus musculus
In short: (§1)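 L1210 leukemia, maintained in DBA/2 mice, was given ip as 10⁵ cells on day 0 to F1 hybrid or strain-of-origin mice over 18 g, in groups of 8. Dosing was ip from day 1, and mortality was checked daily. Median day of death counts dying mice only. %ILS = 100×(treated − control median day of death)/control median. Tumor-free survivors were counted on day 60. Weight change is g/mouse at nadir.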

[4] = system: P388; experiment: Compound was evaluated in vivo for antitumor activity after intraperitoneal administration against P388/L-PAM(14) for change in body weight at an optimal dose of 0.2 mg/kg/injection at 1,2,3,4 day schedule.; type: functional, Mus musculus
[5] = system: L1210; experiment: Compound was evaluated in vivo for antitumor activity after intraperitoneal administration against L1210(935)for change in body weight at an optimal dose of 0.2 mg/kg/injection at 1-4 day schedule.; type: functional, Mus musculus; in short: as §1
[6] = system: P388; experiment: Compound was evaluated in vivo for antitumor activity after intraperitoneal administration against P388/L-PAM(14) for median day of death at an optimal dose of 0.1 mg/kg/injection at 1,2,3,4 day schedule.; type: functional, Mus musculus
[7] = system: L1210; experiment: Compound was evaluated in vivo for antitumor activity after intraperitoneal administration against L1210(935) for mortality range at an optimal dose of 1 mg/kg/injection at 1 day schedule.; type: functional, Mus musculus; in short: as §1
[8] = system: P388; experiment: Compound was evaluated in vivo for antitumor activity after intraperitoneal administration against P388/L-PAM(14) for total dose at an optimal dose of 0.1 mg/kg/injection at 1,2,3,4 day schedule.; type: functional, Mus musculus
[9] = system: P388; experiment: Compound was evaluated in vivo for antitumor activity after intraperitoneal administration against P388 (1313) for median day of death at an optimal dose of 0.2 mg/kg/injection; type: functional, Mus musculus
[10] = system: L1210; experiment: Compound was evaluated in vivo for antitumor activity after intraperitoneal administration against L1210(935)for % increase in life span at an optimal dose of 0.5 mg/kg/injection at 1 day schedule.; type: functional; settings: Mus musculus, L1210, ip, 24 h; in short: as §1
[11] = system: L1210; experiment: Compound was evaluated in vivo for antitumor activity after intraperitoneal administration against L1210(935)for change in body weight at an optimal dose of 0.4 mg/kg/injection at 1-4 day schedule.; type: functional, Mus musculus; in short: as §1
[12] = Compound was evaluated in vivo for antitumor activity against mammary adenocarcinoma 16/C after injecting the compound intravenously for optimal dose; type: functional, Mus musculus
In short: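 30-60 mg tumor fragments implanted sc by trocar on day 0 into C57Bl/6-derived hosts (B16) or C3H/He-derived hosts (16/C). Drug given iv on days 6, 9 and 13 (B16) or 6, 9 and 12 (16/C), 10 mice per group. Tumors measured by caliper. T/C % taken from median tumor burden of treated vs control groups on day 15 (B16) or day 14 (16/C). Body weight change per mouse recorded at nadir.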

[13] = system: P388; experiment: Compound was evaluated in vivo for antitumor activity after intraperitoneal administration against P388/L-PAM(14) for mortality range at an optimal dose of 0.5 mg/kg/injection at 1,4,7,11 day schedule.; type: functional, Mus musculus
[14] = system: L1210; experiment: Compound was evaluated in vivo for antitumor activity after intraperitoneal administration against L1210(935)for change in body weight at an optimal dose of 0.25 mg/kg/injection at 1,4,7,11day schedule.; type: functional, Mus musculus; in short: as §1
[15] = system: L1210; experiment: Compound was evaluated in vivo for antitumor activity after intraperitoneal administration against L1210(935) for mortality range at an optimal dose of 0.2 mg/kg/injection at 1-4 day schedule.; type: functional, Mus musculus; in short: as §1
[16] = system: P388; experiment: Compound was evaluated in vivo for antitumor activity after intraperitoneal administration against P388 (1313) for median day of death at an optimal dose of 1 mg/kg/injection; type: functional, Mus musculus
[17] = system: L1210; experiment: Compound was evaluated in vivo for antitumor activity after intraperitoneal administration against L1210(935) for tumor free survivors at an optimal dose of 0.1 mg/kg/injection at 1-4 day schedule.; type: functional, Mus musculus; in short: as §1
[18] = system: P388; experiment: Compound was evaluated in vivo for antitumor activity after intraperitoneal administration against P388 (1313) for mortality range at an optimal dose of 0.5 mg/kg/injection; type: functional, Mus musculus
[19] = system: B16; experiment: Compound was evaluated in vivo for antitumor activity against […] B16 melanoma 2 after injecting the compound intravenously for optimal dose; type: functional, Mus musculus
[20] = system: P388; experiment: Compound was evaluated in vivo for antitumor activity after intraperitoneal administration against P388/L-PAM(14) for tumor free survivors at an optimal dose of 1 mg/kg/injection; type: functional, Mus musculus
[21] = system: P388; experiment: Compound was evaluated in vivo for antitumor activity after intraperitoneal administration against P388 (1313) for tumor free survivors at an optimal dose of 0.4 mg/kg/injection; type: functional, Mus musculus
[22] = system: P388; experiment: Compound was evaluated in vivo for antitumor activity after intraperitoneal administration against P388/L-PAM(14) for change in body weight at an optimal dose of 0.1 mg/kg/injection at 1,2,3,4 day schedule.; type: functional, Mus musculus
[23] = system: L1210; experiment: Compound was evaluated in vivo for antitumor activity after intraperitoneal administration against L1210(935) for mortality range at an optimal dose of 0.5 mg/kg/injection at 1 day schedule.; type: functional, Mus musculus; in short: as §1
[24] = system: B16; experiment: Compound was evaluated in vivo for antitumor activity against B16 melanoma 2 after injecting the compound intravenously for total dose.; type: functional, Mus musculus
[25] = Compound was evaluated in vivo for antitumor activity against Glasgow osteogenic sarcoma after injecting the compound intravenously for median tumor burden; type: functional, Mus musculus
In short: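 Glasgow osteogenic sarcoma in C57Bl/6-derived hosts: 30-60 mg fragments implanted sc by trocar on day 0. Drug given iv on days 3, 6 and 9, 7 mice per group. Tumors measured by caliper. Median tumor burden recorded on day 10. Body weight change per mouse recorded at nadir. Toxicity-related deaths counted.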

[26] = system: P388; experiment: Compound was evaluated in vivo for antitumor activity after intraperitoneal administration against P388/L-PAM(14) for change in body weight at an optimal dose of 0.5 mg/kg/injection at one day schedule.; type: functional, Mus musculus
[27] = system: P388; experiment: Compound was evaluated in vivo for antitumor activity after intraperitoneal administration against P388/L-PAM(12) for change in body weight at an optimal dose of 0.75 mg/kg/injection; type: functional, Mus musculus
[28] = system: L1210; experiment: Compound was evaluated in vivo for antitumor activity after intraperitoneal administration against L1210(935)for change in body weight at an optimal dose of 0.1 mg/kg/injection at 1-4 day schedule.; type: functional, Mus musculus; in short: as §1
[29] = system: L1210; experiment: Compound was evaluated in vivo for antitumor activity after intraperitoneal administration against L1210(935)for % increase in life span at an optimal dose of 1 mg/kg/injection at 1 day schedule.; type: functional; settings: Mus musculus, L1210, ip, 24 h; in short: as §1

Question: With `CN(C)CCCNc1ncnc2c1C(=O)C(N1CC1)=C(N1CC1)C2=O` as the compound, how does the “Median day of death” value [1] read?
Answer: 16.5

Question: And the Optimal dose [2]?
Answer: 0.4 mg/kg and 0.2 mg/kg

Question: What about the Survivors [3] of the same compound?
Answer: 1

Question: And the Change of weight [4]?
Answer: 1.7 g mouse-1

Question: And the “Change in body weight” value [5]?
Answer: 0.4 g mouse-1

Question: What about the “Median day of death” value [6] of the same compound?
Answer: 14

Question: What about the Mortality [7] of the same compound?
Answer: 16 days

Question: And the Total dose [8]?
Answer: 0.4 mg/kg

Question: What about the “Median day of death” value [9] of the same compound?
Answer: 19.5

Question: And the ILS at 0.5 mg/kg [10]?
Answer: 27%

Question: And the “Change in body weight” value [11]?
Answer: 0.3 g mouse-1

Question: And the Optimal dose [12]?
Answer: 0.4 mg/kg and 0.2 mg/kg

Question: And the Mortality [13]?
Answer: 32 days

Question: What about the “Change in body weight” value [14] of the same compound?
Answer: 1.6 g mouse-1

Question: And the Mortality [15]?
Answer: 14 days

Question: And the “Median day of death” value [16]?
Answer: 19

Question: What about the Survivors [17] of the same compound?
Answer: 0

Question: And the Mortality [18]?
Answer: 30 days

Question: And the Optimal dose [19]?
Answer: 0.2 mg/kg

Question: And the Survivors [20]?
Answer: 0

Question: And the Survivors [21]?
Answer: 1

Question: And the “Change in body weight” value [22]?
Answer: 0.5 g mouse-1

Question: What about the Mortality [23] of the same compound?
Answer: 16 days

Question: And the Total dose [24]?
Answer: 1.8 mg/kg

Question: And the Tumor burden [25]?
Answer: 40 mg

Question: And the “Change in body weight” value [26]?
Answer: 1.3

Question: And the “Change in body weight” value [27]?
Answer: -1 g mouse-1

Question: What about the “Change in body weight” value [28] of the same compound?
Answer: 0.4 g mouse-1

Question: What about the ILS at 1 mg/kg [29] of the same compound?
Answer: 27%
